Test results reported in ChEMBL document CHEMBL3616378 (J Med Chem, 2015).

How the values were obtained:
[1] = biological target: T1, Metabotropic glutamate receptor 2 (Homo sapiens, UniProt Q14416); test: Agonist activity at wild type human recombinant mGlu2 receptor expressed in AV12 cells assessed as stimulation of Ca2+ mobilization after 1 hr by FLIPR assay; format: functional, cell-based
[2] = biological target: Metabotropic glutamate receptor 2 (Homo sapiens, UniProt Q14416, L300Q); test: Agonist activity at human recombinant mGlu2 receptor L300Q mutant expressed in AV12 cells assessed as stimulation of Ca2+ mobilization after 1 hr by FLIPR assay; format: functional, cell-based
[3] = biological target: Metabotropic glutamate receptor 2 (Homo sapiens, UniProt Q14416, E273D/L300Q); test: Agonist activity at human recombinant mGlu2 receptor E273D and L300Q mutant expressed in AV12 cells assessed as stimulation of Ca2+ mobilization after 1 hr by FLIPR assay; format: functional, cell-based
[4] = Solubility of the compound in DMSO at 20 uM; format: physicochemical
[5] = Metabolic stability of the compound in rat hepatocytes assessed as loss of compound at 2 uM; format: ADME, cell-based, Hepatocyte; settings: read-out: Drug degradation
Procedure, shortened: (§1)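 Hepatocytes from mouse, rat, dog and human; compound tested at 2 µM; percent loss of parent compound measured.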

[6] = Metabolic stability of the compound in human hepatocytes assessed as loss of compound at 2 uM; format: ADME, cell-based, Hepatocyte; settings: read-out: Drug degradation; procedure, shortened: as §1
[7] = Cmax in Sprague-Dawley rat at 1 mg/kg, iv; format: ADME, organism-based; design: dose 1 mg/kg, route intravenous; settings: in vivo
Procedure, shortened: (§2)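 Fasted male Sprague–Dawley rats (~250 g) received a single dose of compound dissolved in water and adjusted to pH 7–7.5 with NaOH, given iv, by oral gavage or ip. Serial blood samples (11–12 per rat) were drawn from a jugular vein catheter into EDTA and kept frozen. Plasma was mixed with methanol:water (1:1) containing an analogue internal standard for analysis. Mean plasma parameters are reported.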

[8] = Clearance in Sprague-Dawley rat at 1 mg/kg, iv; format: ADME, organism-based; settings: in vivo; procedure, shortened: as §2
[9] = Half life in Sprague-Dawley rat at 1 mg/kg, iv; format: ADME, organism-based; settings: in vivo; procedure, shortened: as §2
[10] = AUC (0 to 24 hrs) in Sprague-Dawley rat at 5 mg/kg, po; format: ADME, organism-based; design: time < 24 hr, dose 5 mg/kg, route oral; settings: in vivo; procedure, shortened: as §2
[11] = Tmax in Sprague-Dawley rat at 5 mg/kg, po; format: ADME, organism-based; settings: in vivo
Procedure, shortened: (§3)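 Compound dissolved in water, pH adjusted to 7–7.5 with NaOH; single dose to fasted male Sprague–Dawley rats (~250 g) by oral gavage, intravenous or intraperitoneal route. Serial blood (11–12 samples per rat) from jugular vein catheter into EDTA tubes, centrifuged, frozen; 25 µL plasma mixed with methanol:water (1:1) containing analogue internal standard.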

[12] = Cmax in Sprague-Dawley rat at 1 mg/kg, ip; format: ADME, organism-based; design: dose 1 mg/kg, route intraperitoneal; settings: in vivo; procedure, shortened: as §2
[13] = Tmax in Sprague-Dawley rat at 1 mg/kg, ip; format: ADME, organism-based; settings: in vivo; procedure, shortened: as §3
[14] = Half life in Sprague-Dawley rat at 1 mg/kg, ip; format: ADME, organism-based; settings: in vivo; procedure, shortened: as §2
[15] = AUC (0 to 24 hrs) in Sprague-Dawley rat at 3 mg/kg, ip; format: ADME, organism-based; design: time < 24 hr, dose 3 mg/kg, route intraperitoneal; settings: in vivo; procedure, shortened: as §2
[16] = Cmax in Sprague-Dawley rat at 3 mg/kg, ip; format: ADME, organism-based; design: dose 3 mg/kg, route intraperitoneal; settings: in vivo; procedure, shortened: as §2
[17] = AUC (0 to 24 hrs) in Sprague-Dawley rat at 10 mg/kg, ip; format: ADME, organism-based; design: dose 10 mg/kg, time < 24 hr, route intraperitoneal; settings: in vivo; procedure, shortened: as §2
[18] = Plasma concentration in Sprague-Dawley rat at 1 mg/kg, ip after 0.5 hrs; format: ADME, organism-based
Procedure, shortened: (§4)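 Separate experiment: single ip doses of 1, 3 and 10 mg/kg to rats, compound in water adjusted to pH 7–7.5 with NaOH; plasma (with csf) sampled at 0.5, 1 and 4 h; mean plasma concentrations ± SEM reported.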

[19] = Plasma concentration in Sprague-Dawley rat at 3 mg/kg, ip after 0.5 hrs; format: ADME, organism-based; procedure, shortened: as §4
[20] = biological target: T1, Metabotropic glutamate receptor 2; test: Displacement of [3H]-459477 from human recombinant mGlu2 receptor expressed in AV12 cells after 90 mins by liquid scintillation counting; format: cell-based
[21] = biological target: T2, Metabotropic glutamate receptor 3 (Homo sapiens, UniProt Q14832); test: Displacement of [3H]-459477 from human recombinant mGlu3 receptor expressed in AV12 cells after 90 mins by liquid scintillation counting; format: cell-based
[22] = Plasma concentration in Sprague-Dawley rat at 3 mg/kg, ip after 1 hr; format: ADME, organism-based; procedure, shortened: as §4
[23] = Plasma concentration in Sprague-Dawley rat at 1 mg/kg, ip after 4 hrs; format: ADME, organism-based; procedure, shortened: as §4
[24] = Drug level in Sprague-Dawley rat cerebrospinal fluid at 1 mg/kg, ip after 0.5 hrs; format: ADME, organism-based; settings: read-out: Drug uptake
Procedure, shortened: (§5)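 Male Sprague–Dawley rats received single ip doses of 1, 3 or 10 mg/kg. Cerebrospinal fluid and plasma levels were determined at 0.5, 1 and 4 h. Mean csf concentration (nM ± SEM) is reported.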

[25] = biological target: T2, Metabotropic glutamate receptor 3; test: Agonist activity at human recombinant mGlu3 receptor expressed in AV12 cells assessed as inhibition of forskolin-stimulated cAMP production after 1 hr by fluorescence assay; format: functional, cell-based
[26] = biological target: T2, Metabotropic glutamate receptor 3; test: Agonist activity at human recombinant mGlu3 receptor expressed in AV12 cells assessed as stimulation of Ca2+ mobilization after 1.5 hrs by FLIPR assay; format: functional, cell-based
[27] = biological target: T2, Metabotropic glutamate receptor 3; test: Antagonist activity at human recombinant mGlu3 receptor expressed in AV12 cells assessed as inhibition of glutamate-stimulated Ca2+ mobilization after 1.5 hrs by FLIPR assay; format: functional, cell-based
[28] = biological target: Metabotropic glutamate receptor 1 (Homo sapiens, UniProt Q13255); test: Antagonist activity at human recombinant mGlu1 receptor expressed in AV12 cells assessed as inhibition of glutamate-stimulated Ca2+ mobilization after 1 hr by FLIPR assay; format: functional, cell-based
[29] = biological target: Metabotropic glutamate receptor 5 (Homo sapiens, UniProt P41594); test: Antagonist activity at human recombinant mGlu5 receptor expressed in AV12 cells assessed as inhibition of glutamate-stimulated Ca2+ mobilization after 1 hr by FLIPR assay; format: functional, cell-based
[30] = biological target: Metabotropic glutamate receptor 7 (Homo sapiens, UniProt Q14831); test: Agonist activity at human recombinant mGlu7 receptor expressed in AV12 cells assessed as stimulation of Ca2+ mobilization after 1 hr by FLIPR assay; format: functional, cell-based
[31] = biological target: Metabotropic glutamate receptor 8 (Homo sapiens, UniProt O00222); test: Agonist activity at human recombinant mGlu8 receptor expressed in AV12 cells assessed as inhibition of forskolin-stimulated cAMP production after 1 hr by fluorescence assay; format: functional, cell-based
[32] = Drug level in Sprague-Dawley rat cerebrospinal fluid at 1 mg/kg, ip after 1 hr; format: ADME, organism-based; settings: read-out: Drug uptake; procedure, shortened: as §5
[33] = Drug level in Sprague-Dawley rat cerebrospinal fluid at 3 mg/kg, ip after 1 hr; format: ADME, organism-based; settings: read-out: Drug uptake; procedure, shortened: as §5
[34] = Drug level in Sprague-Dawley rat cerebrospinal fluid at 1 mg/kg, ip after 4 hrs; format: ADME, organism-based; settings: read-out: Drug uptake; procedure, shortened: as §5
[35] = system: Rattus norvegicus; test: Antipsychosis activity in ip dosed Sprague-Dawley rat assessed as reduction of […] in horizontal ambulations administered 30 mins before PCP challenge measured after 60 mins; format: functional
[36] = system: Rattus norvegicus; test: Toxicity in Sprague-Dawley rat assessed as impairment of neuromuscular coordination at 3 mg/kg, ip after 1 to 3 hrs by rotarod test; format: organism-based; settings: in vivo
[37] = biological target: T1, Metabotropic glutamate receptor 2; test: Agonist activity at human recombinant mGlu2 receptor expressed in AV12 cells assessed as inhibition of forskolin-stimulated cAMP production after 20 min by fluorescence assay

T1 sequence (Q14416 whole entry): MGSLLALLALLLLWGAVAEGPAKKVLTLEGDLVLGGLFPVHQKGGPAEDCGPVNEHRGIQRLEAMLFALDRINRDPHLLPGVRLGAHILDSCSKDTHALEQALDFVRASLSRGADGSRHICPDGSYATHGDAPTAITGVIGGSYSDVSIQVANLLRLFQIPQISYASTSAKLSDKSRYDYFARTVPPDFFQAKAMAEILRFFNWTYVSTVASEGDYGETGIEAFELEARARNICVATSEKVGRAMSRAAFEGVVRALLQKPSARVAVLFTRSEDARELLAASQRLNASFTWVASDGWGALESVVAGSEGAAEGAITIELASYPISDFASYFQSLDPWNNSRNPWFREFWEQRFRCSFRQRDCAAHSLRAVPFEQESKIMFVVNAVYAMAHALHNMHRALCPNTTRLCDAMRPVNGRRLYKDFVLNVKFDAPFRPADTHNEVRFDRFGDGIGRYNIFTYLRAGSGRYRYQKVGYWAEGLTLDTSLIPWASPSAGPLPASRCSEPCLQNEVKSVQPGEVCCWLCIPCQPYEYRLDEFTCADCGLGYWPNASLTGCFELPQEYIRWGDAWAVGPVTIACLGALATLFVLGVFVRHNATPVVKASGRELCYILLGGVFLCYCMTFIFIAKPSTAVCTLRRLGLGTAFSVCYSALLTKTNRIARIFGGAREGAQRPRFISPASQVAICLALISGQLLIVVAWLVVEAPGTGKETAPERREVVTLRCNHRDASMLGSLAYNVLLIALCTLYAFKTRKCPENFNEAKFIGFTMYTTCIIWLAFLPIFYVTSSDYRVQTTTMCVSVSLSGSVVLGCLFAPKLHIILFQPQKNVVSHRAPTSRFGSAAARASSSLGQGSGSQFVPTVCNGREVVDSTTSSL
T2 sequence (Q14832 whole entry): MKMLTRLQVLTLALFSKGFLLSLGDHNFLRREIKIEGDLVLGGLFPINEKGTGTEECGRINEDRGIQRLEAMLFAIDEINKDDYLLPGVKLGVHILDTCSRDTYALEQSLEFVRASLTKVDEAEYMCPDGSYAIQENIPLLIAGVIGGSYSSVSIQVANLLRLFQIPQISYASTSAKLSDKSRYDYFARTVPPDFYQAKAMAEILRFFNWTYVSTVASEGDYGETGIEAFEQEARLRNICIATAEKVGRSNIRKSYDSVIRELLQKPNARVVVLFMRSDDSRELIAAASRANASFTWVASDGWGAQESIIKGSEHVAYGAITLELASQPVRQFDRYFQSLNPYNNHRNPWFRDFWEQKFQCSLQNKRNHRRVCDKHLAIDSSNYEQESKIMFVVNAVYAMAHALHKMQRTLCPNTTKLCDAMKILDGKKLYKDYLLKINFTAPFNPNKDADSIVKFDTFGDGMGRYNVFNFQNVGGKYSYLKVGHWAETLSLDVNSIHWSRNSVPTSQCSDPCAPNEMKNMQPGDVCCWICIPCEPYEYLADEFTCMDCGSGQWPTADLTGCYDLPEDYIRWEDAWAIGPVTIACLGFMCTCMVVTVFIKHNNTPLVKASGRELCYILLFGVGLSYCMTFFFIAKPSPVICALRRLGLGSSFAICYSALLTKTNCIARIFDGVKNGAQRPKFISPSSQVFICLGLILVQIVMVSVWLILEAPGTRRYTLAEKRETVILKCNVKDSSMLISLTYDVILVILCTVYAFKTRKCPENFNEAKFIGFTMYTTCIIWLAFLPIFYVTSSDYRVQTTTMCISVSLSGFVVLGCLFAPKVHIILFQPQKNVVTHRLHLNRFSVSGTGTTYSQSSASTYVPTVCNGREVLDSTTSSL
Sequence of Metabotropic glutamate receptor 2 (Homo sapiens, UniProt Q14416, E273D/L300Q) (Q14416 19-872 E273D/L300Q limits assumed): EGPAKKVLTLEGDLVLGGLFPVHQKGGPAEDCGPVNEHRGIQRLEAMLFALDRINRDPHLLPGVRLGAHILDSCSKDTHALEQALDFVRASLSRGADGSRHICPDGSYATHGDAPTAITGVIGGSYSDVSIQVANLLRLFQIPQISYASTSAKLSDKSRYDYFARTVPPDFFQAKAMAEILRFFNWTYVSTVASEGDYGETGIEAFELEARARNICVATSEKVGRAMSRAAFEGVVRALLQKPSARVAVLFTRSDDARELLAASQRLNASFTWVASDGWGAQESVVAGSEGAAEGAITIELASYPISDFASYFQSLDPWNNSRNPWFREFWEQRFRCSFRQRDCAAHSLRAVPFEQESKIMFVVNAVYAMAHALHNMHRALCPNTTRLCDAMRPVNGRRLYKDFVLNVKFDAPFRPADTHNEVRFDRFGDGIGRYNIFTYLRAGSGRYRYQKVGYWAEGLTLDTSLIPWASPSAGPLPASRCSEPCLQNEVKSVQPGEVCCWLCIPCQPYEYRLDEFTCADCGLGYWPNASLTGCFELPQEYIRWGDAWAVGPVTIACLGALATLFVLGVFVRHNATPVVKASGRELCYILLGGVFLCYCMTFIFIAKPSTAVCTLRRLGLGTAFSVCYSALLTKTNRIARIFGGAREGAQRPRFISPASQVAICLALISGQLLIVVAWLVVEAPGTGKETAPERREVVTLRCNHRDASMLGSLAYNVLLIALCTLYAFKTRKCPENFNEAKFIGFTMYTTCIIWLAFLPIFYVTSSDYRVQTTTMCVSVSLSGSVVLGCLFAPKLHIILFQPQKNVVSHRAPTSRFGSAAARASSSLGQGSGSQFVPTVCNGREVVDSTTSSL
Sequence of Metabotropic glutamate receptor 1 (Q13255 whole entry): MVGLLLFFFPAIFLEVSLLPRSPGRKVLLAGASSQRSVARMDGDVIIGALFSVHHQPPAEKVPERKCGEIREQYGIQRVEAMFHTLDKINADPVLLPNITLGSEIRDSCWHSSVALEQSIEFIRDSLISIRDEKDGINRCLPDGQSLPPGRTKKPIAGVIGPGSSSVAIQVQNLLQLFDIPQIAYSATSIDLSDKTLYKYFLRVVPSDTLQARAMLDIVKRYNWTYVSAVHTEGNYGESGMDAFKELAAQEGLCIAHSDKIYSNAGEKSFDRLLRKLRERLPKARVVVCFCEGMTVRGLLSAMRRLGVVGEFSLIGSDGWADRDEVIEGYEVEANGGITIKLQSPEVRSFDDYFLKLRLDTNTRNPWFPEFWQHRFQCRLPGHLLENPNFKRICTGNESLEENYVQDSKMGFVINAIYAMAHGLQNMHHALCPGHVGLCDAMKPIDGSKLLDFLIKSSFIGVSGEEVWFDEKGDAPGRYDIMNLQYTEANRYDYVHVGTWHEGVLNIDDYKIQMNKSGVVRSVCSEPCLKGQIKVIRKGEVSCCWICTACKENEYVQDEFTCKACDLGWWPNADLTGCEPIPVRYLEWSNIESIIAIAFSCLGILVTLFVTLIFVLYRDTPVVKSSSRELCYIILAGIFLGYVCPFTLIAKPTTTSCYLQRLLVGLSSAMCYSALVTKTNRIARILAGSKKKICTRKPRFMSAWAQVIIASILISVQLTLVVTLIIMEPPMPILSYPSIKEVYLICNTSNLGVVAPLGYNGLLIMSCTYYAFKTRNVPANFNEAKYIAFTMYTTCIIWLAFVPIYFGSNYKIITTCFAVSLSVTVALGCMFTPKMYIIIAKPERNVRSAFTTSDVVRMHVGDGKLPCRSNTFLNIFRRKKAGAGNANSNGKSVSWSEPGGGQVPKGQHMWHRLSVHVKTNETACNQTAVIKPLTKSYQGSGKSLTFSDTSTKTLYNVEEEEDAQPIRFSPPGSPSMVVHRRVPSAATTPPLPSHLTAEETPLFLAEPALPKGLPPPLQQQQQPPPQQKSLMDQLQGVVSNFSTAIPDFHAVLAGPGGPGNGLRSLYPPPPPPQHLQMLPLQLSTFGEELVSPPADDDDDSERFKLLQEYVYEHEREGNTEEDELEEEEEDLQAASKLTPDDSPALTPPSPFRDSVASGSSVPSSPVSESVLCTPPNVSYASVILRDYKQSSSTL
Sequence of Metabotropic glutamate receptor 5 (P41594 whole entry): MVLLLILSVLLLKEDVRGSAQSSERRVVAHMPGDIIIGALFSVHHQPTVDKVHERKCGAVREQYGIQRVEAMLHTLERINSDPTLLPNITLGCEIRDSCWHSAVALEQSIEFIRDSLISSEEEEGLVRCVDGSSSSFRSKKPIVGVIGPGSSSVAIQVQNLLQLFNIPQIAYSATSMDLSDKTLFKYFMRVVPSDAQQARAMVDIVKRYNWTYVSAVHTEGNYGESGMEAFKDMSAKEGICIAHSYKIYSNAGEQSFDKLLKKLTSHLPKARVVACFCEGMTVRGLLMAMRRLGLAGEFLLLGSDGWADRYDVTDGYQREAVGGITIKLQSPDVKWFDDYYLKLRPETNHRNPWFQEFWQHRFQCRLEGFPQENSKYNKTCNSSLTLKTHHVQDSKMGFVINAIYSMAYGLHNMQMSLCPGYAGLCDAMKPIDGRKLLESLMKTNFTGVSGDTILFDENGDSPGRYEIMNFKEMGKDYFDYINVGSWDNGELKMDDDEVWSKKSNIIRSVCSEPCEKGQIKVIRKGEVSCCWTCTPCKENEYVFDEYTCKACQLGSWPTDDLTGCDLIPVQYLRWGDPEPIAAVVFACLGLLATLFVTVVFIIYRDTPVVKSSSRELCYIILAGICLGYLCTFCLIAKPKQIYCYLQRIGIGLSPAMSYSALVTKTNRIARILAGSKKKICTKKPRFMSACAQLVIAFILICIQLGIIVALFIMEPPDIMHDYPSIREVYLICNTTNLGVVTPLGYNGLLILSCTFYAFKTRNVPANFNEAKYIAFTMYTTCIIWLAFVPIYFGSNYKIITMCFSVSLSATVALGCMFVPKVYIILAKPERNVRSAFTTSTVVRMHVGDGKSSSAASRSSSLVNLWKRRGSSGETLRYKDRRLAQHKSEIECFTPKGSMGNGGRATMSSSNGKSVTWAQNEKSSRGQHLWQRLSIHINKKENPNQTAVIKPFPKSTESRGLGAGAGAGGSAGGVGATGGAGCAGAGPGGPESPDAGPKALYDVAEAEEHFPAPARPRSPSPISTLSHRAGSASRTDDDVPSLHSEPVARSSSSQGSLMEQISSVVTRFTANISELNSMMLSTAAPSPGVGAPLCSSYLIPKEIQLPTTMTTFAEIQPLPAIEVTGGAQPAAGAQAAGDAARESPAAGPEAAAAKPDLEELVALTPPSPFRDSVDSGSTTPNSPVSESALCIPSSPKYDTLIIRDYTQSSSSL
Sequence of Metabotropic glutamate receptor 2 (Homo sapiens, UniProt Q14416, L300Q) (Q14416 19-872 L300Q limits assumed): as the sequence (Q14416 19-872 E273D/L300Q limits assumed) above, with D255E counted along it

## N[C@@]1(C(=O)O)C[C@@H](Sc2nc[nH]n2)[C@H]2[C@H](C(=O)O)[C@H]21
[1]
  EC50: 20.1 nM
[2]
  EC50: 22.1 nM
[3]
  EC50: 48.2 nM
[4]
  solubility at 20 µM: > 10 mM
[5]
  metabolised at 2 µM: < 10%
[6]
  metabolised at 2 µM: < 10%
[7]
  Cmax: 9.54 µM
[8]
  clearance: 12.3 mL/min/kg
[9]
  half-life: 198 min
[10]
  AUC(0-t) at 24 h: 1.01 µM·h
[11]
  Tmax: 30 min
[12]
  Cmax: 4.92 µM
[13]
  Tmax: 24 min
[14]
  half-life: 72 min
[15]
  AUC(0-t) at 24 h: 10.8 µM·h
[16]
  Cmax: 8.05 µM
[17]
  AUC(0-t) at 24 h: 43.1 µM·h
[18]
  concentration at 0.5 h: 6 µM
[19]
  concentration at 0.5 h: 10.1 µM
[20]
  Ki: 144 nM
[21]
  Ki: 156 nM
[22]
  concentration at 1 h: 4.98 µM
[23]
  concentration at 4 h: 0.314 µM
[24]
  concentration at 0.5 h: 0.0488 µM
[25]
  EC50: 129 nM
[26]
  EC50: > 25000 nM
[27]
  IC50: 25200 nM
[28]
  IC50: > 12500 nM
[29]
  IC50: > 12500 nM
[30]
  EC50: > 25000 nM
[31]
  EC50: 10100 nM
[32]
  concentration at 1 h: 0.0399 µM
[33]
  concentration at 1 h: 0.0864 µM
[34]
  concentration at 4 h: 0.0097 µM
[35]
  ED50: 1.2 mg/kg
[36]
  Activity: Non-toxic
[37]
  EC50: 5.6 nM
